Results gathered from unrelated publications.
Lines come from different studies, so protocols differ.
Target: Ephrin type-B receptor 1 (EPHB1, Homo sapiens, UniProt P54762)
One construct used (P54762 18-984): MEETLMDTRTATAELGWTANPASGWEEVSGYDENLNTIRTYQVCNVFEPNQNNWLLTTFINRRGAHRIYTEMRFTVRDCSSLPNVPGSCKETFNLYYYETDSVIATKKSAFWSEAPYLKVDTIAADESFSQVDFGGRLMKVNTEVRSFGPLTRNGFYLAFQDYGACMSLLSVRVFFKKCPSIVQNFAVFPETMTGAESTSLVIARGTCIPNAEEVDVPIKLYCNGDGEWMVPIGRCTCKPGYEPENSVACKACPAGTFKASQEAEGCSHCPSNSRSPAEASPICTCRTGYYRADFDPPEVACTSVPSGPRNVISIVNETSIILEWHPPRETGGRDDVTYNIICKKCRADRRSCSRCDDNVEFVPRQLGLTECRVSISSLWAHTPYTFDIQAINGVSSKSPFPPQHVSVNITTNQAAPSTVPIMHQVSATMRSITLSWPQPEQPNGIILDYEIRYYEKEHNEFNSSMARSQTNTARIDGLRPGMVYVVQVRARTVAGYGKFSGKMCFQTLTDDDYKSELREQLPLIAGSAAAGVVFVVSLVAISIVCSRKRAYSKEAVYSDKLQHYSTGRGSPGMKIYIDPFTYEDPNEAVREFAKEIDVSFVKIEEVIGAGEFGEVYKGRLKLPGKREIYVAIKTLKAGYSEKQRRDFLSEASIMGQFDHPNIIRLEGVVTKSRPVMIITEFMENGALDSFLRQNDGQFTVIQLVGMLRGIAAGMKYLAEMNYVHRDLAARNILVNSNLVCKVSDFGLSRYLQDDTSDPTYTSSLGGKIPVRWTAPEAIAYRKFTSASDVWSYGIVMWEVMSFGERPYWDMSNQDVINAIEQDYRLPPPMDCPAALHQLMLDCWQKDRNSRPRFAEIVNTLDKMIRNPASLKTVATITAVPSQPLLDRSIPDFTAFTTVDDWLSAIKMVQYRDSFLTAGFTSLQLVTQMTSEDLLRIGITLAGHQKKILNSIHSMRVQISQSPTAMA

| Structure (SMILES) | effect on | method | tested at | remaining binding |
| --- | --- | --- | --- | --- |
| C[C@@H]1CCN(c2nccc(-c3cnn4ncccc34)n2)C1 | binding |  | 1 µM | 97% |
| O=C(O)c1cc(-c2ccc(C3CCNCC3)cc2)c2ccc(-c3ccc(C(F)(F)F)cc3)cc2c1 | cell-free assay | competition with immobilised ligand | 1 µM | 100% |
| Cc1cnc(Nc2ccc(C(=O)N3CCC(N4CCCC4)CC3)cc2)nc1-c1cc2ccccc2s1 | binding | competition with immobilised ligand | 1 µM | 4.4% |
| O=C(N[C@H]1CCCCC/C=C\C2C[C@@]2(C(=O)O)NC(=O)[C@@H]2C[C@@H](Oc3ccncc3)CN2C1=O)OC1CCCC1 (some centres unmarked) | cell-free assay | competition with immobilised ligand | 1 µM | 100% |
| O=C(NCCCN1CCOCC1)c1ccc(Nc2ncc(Cl)c(-c3ccc(Cl)s3)n2)cc1 | binding | competition with immobilised ligand | 1 µM | 58% |
| CCS(=O)(=O)c1cc2cc(C[C@](O)(CC(C)(C)c3ccc(F)cc3C(N)=O)C(F)(F)F)[nH]c2cn1 | cell-free assay | competition with immobilised ligand | 1 µM | 86% |
| CN(C)c1ncc(F)c(-c2cnn3ncccc23)n1 | binding |  | 1 µM | 100% |
| CO[C@@H](C)c1c(Nc2ccc([C@H](N(C)C(=O)C3CCS(=O)(=O)CC3)C(F)(F)F)cc2)cnc2cc(Cl)nn12 | cell-free assay | competition with immobilised ligand | 1 µM | 86% |
| CN(c1nccc(-c2cnn3ncccc23)n1)C1CC1 | binding |  | 1 µM | 100% |
| CCN1CCN(Cc2ccc(C(=O)Nc3ccc(C)c(Oc4ccc5c(c4)CC(=O)N5)c3)cc2C(F)(F)F)CC1 | binding | competition with immobilised ligand | 1 µM | 100% |
| CC1CCCN1c1nccc(-c2cnn3ncccc23)n1 (centres unmarked) | binding |  | 1 µM | 100% |
| Cc1cc(NC(=O)c2cccc(S(F)(F)(F)(F)F)c2)cc(-n2ccn3nc(-c4cccnc4)cc23)c1 | cell-free assay | competition with immobilised ligand | 1 µM | 100% |
| COc1cnc(Nc2cccc(S(N)(=O)=O)c2)nc1N1CCN(c2ccccc2)CC1 | binding | competition with immobilised ligand | 1 µM | 97% |
| O=C(NCC1CCOCC1)c1n[nH]cc1NC(=O)c1c(F)cccc1F | binding | competition with immobilised ligand | 1 µM | 100% |
| c1cncc(-c2cccc(Nc3nccc(NC4CCCCC4)n3)c2)c1 | binding | competition with immobilised ligand | 10 µM | 81% |
| COc1ncc2cc3ccccc3nc2c1C#N | cell-free assay | competition with immobilised ligand | 5 µM | 91% |
| N[C@H]1CCN(c2nccc(-c3cnn4ncccc34)n2)C1 | binding |  | 1 µM | 100% |
| O=C(c1ccc(Nc2ncc(Cl)c(-c3ccc(Cl)s3)n2)cc1)N1CCC(N2CCCC2)CC1 | binding | competition with immobilised ligand | 1 µM | 30% |
| N#CC1(c2ccccn2)CCN(Cc2cc(C(=O)N3CCCC3)c(=O)n3ccccc23)CC1 | cell-free assay | competition with immobilised ligand | 1 µM | 91% |
| c1cnn2ncc(-c3ccnc(N4CCC45COC5)n3)c2c1 | binding |  | 1 µM | 100% |
